Measurements from ChEMBL document CHEMBL1125865, “Synthesis, antibacterial activities, and pharmacological properties of enantiomers of temafloxacin hydrochloride” (J Med Chem, 1991).
Values after ≈ are worked out from the molar mass of the structure shown.

What was measured:
[1] = test system: Rattus norvegicus; experiment: Effect on the spontaneous locomotor activity of rats at 0-15 min upon po administration of the compounds at a dose of 30 mg/kg; format: functional
In short: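 Rats were given test agent or methylcellulose vehicle (ip or po, per line), with treatments in random order. 30 min after dosing, each rat went into an individual circular activity chamber. Locomotion was counted as photocell-beam interruptions, recorded at 15 and 60 min from test start and reported as mean counts ± SEM.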

[2] = Partition coefficient in octanol/water at pH 7.5 buffer.; format: physicochemical
[3] = Compound was tested for its water solubility at pH 7.5; format: physicochemical; conditions: aqueous, pH 7.5, pH 7.5
In short: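 Solubility measured by adding excess drug to a fixed volume of 0.05 M pH 7.5 potassium phosphate buffer at ambient temperature.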

[4] = Compound was tested for its water solubility in water.; format: ADME; conditions: read-out: S
In short: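 Solubility measured by adding excess drug to a fixed volume of distilled water at ambient temperature.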

[5] = test system: Enterococcus faecium; experiment: The in vitro antibacterial activity as minimum inhibitory concentration against Enterococcus faecium ATCC 8043; format: functional
In short: (§1)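 Agar dilution in BHI agar. Organisms were grown overnight in BHI broth at 36 °C. Two-fold dilutions gave test concentrations from 200 to 0.005 μg/mL. Plates were inoculated with ~10^4 organisms and incubated 18 h at 36 °C. MIC was the lowest concentration with no visible growth.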

[6] = test system: Escherichia coli; experiment: Median dose against Escherichia coli Juhl in mouse after peroral administration at a dose of 100xLD50 in TEST 2.; format: functional; conditions: po
In short: (§2)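 CF-1 female mice (~20 g) were infected ip with 0.5 mL of an 18-h BHI broth culture diluted in 5% (w/v) hog gastric mucin to the stated multiple of LD50. The HCl salt was dissolved in distilled water and given sc or po, with the total dose split equally at 1 and 5 h post-infection. Groups of 10 mice received at least three dose levels; ten infected mice were left untreated. Deaths were recorded daily for 6 days. ED50 came from day-6 cumulative mortality using the trimmed logit method.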

[7] = test system: Escherichia coli; experiment: Median dose against Escherichia coli Juhl in mouse after subcutaneous administration at a dose of 100xLD50 in TEST 1.; format: functional; conditions: sc; in short: as §2
[8] = test system: Escherichia coli; experiment: Median dose against Escherichia coli Juhl in mouse after subcutaneous administration at a dose of 100xLD50 in TEST 2.; format: functional; conditions: sc; in short: as §2
[9] = test system: Escherichia coli; experiment: The in vitro antibacterial activity as minimum inhibitory concentration against Escherichia coli DC-2; format: functional; in short: as §1
[10] = test system: Escherichia coli; experiment: The in vitro antibacterial activity as minimum inhibitory concentration against Escherichia coli Juhl; format: functional; in short: as §1
[11] = test system: Escherichia coli; experiment: The in vitro antibacterial activity as minimum inhibitory concentration against Escherichia coli KNK437; format: functional; in short: as §1
[12] = test system: Escherichia coli; experiment: The in vitro antibacterial activity as minimum inhibitory concentration against Escherichia coli SS; format: functional; in short: as §1
[13] = test system: Escherichia coli; experiment: Median dose against Escherichia coli Juhl cumulative mortalities in mouse after peroral administration at a dose of 100xLD50 in TEST 1.; format: functional; conditions: po
In short: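 Female CF-1 mice (~20 g) were challenged ip with 0.5 mL of 18-h BHI culture diluted in 5% hog gastric mucin to 100× LD50 (LD50 by Reed–Muench). Oral doses in distilled water were split equally at 1 and 5 h post-infection, with ≥3 dose levels and 10 mice each, plus untreated controls. ED50 was derived from day-6 cumulative mortality by trimmed logit.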

[14] = test system: Klebsiella aerogenes; experiment: The in vitro antibacterial activity as minimum inhibitory concentration against Enterobacter aerogenes ATCC 13048; format: functional; in short: as §1
[15] = test system: Klebsiella pneumoniae; experiment: The in vitro antibacterial activity as minimum inhibitory concentration against Klebsiella pneumoniae ATCC 8045; format: functional; in short: as §1
[16] = test system: Micrococcus luteus; experiment: The in vitro antibacterial activity as minimum inhibitory concentration against Micrococcus luteus ATCC 4698; format: functional; in short: as §1
[17] = test system: Micrococcus luteus; experiment: The in vitro antibacterial activity as minimum inhibitory concentration against Micrococcus luteus ATCC 9341; format: functional; in short: as §1
[18] = test system: Providencia stuartii; experiment: The in vitro antibacterial activity as minimum inhibitory concentration against Providencia stuartii CMX 640; format: functional; in short: as §1
[19] = test system: Pseudomonas aeruginosa; experiment: The in vitro antibacterial activity as minimum inhibitory concentration against Pseudomonas aeruginosa A5007; format: functional; in short: as §1
[20] = test system: Pseudomonas aeruginosa; experiment: The in vitro antibacterial activity as minimum inhibitory concentration against Pseudomonas aeruginosa BMH10; format: functional; in short: as §1
[21] = test system: Pseudomonas aeruginosa; experiment: The in vitro antibacterial activity as minimum inhibitory concentration against Pseudomonas aeruginosa K799/61; format: functional; in short: as §1
[22] = test system: Pseudomonas aeruginosa; experiment: The in vitro antibacterial activity as minimum inhibitory concentration against Pseudomonas aeruginosa K799/WT; format: functional; in short: as §1
[23] = test system: Pseudomonas aeruginosa; experiment: Median dose against Pseudomonas aeruginosa A5007 in mouse after peroral administration at a dose of 100xLD50 in TEST 1.; format: functional; conditions: po; in short: as §2
[24] = test system: Pseudomonas aeruginosa; experiment: Median dose against Pseudomonas aeruginosa A5007 in mouse after peroral administration at a dose of 100xLD50 in TEST 2.; format: functional; conditions: po; in short: as §2
[25] = test system: Pseudomonas aeruginosa; experiment: Median dose against Pseudomonas aeruginosa A5007 in mouse after subcutaneous administration at a dose of 100xLD50 in TEST 1.; format: functional; conditions: sc; in short: as §2
[26] = test system: Pseudomonas aeruginosa; experiment: Median dose against Pseudomonas aeruginosa A5007 in mouse after subcutaneous administration at a dose of 100xLD50 in TEST 2.; format: functional; conditions: sc; in short: as §2
[27] = test system: Burkholderia cepacia; experiment: The in vitro antibacterial activity as minimum inhibitory concentration against Pseudomonas cepacia 2961; format: functional; in short: as §1
[28] = test system: Staphylococcus aureus; experiment: Median dose against Staphylococcus aureus NCTC 10649 in mouse after peroral administration at a dose of 100xLD50 in TEST 1.; format: functional; conditions: po; in short: as §2
[29] = test system: Staphylococcus aureus; experiment: Median dose against Staphylococcus aureus NCTC 10649 in mouse after peroral administration at a dose of 100xLD50 in TEST 2.; format: functional; conditions: po; in short: as §2
[30] = test system: Staphylococcus aureus; experiment: Median dose against Staphylococcus aureus NCTC 10649 in mouse after subcutaneous administration at a dose of 100xLD50 in TEST 2.; format: functional; conditions: sc; in short: as §2
[31] = test system: Staphylococcus aureus; experiment: Median dose against Staphylococcus aureus NCTC 10649 in mouse after subcutaneous administration at a dose of 100xLD50 in TEST 1.; format: functional; conditions: sc; in short: as §2
[32] = test system: Staphylococcus epidermidis; experiment: The in vitro antibacterial activity as minimum inhibitory concentration against Staphylococcus epidermidis 3519; format: functional
In short: (§3)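 Agar dilution: organisms grown overnight in BHI broth at 36 °C. Two-fold dilutions of a 2000 μg/mL stock were made in BHI agar, giving 200 to 0.005 μg/mL final. Plates were inoculated with about 10^4 organisms and incubated 18 h at 36 °C. MIC is the lowest concentration with no visible growth.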

[33] = test system: Streptococcus pyogenes; experiment: The in vitro antibacterial activity as minimum inhibitory concentration against Streptococcus pyogenes 2548 INDUC; format: functional; in short: as §3
[34] = test system: Streptococcus pyogenes; experiment: The in vitro antibacterial activity as minimum inhibitory concentration against Streptococcus pyogenes 930 Const; format: functional; in short: as §3
[35] = test system: Streptococcus pyogenes; experiment: The in vitro antibacterial activity as minimum inhibitory concentration against Streptococcus pyogenes EES61; format: functional; in short: as §3
[36] = test system: Streptococcus agalactiae; experiment: The in vitro antibacterial activity as minimum inhibitory concentration against Streptococcus agalactiae CMX 508; format: functional; in short: as §3
[37] = test system: Staphylococcus aureus; experiment: The in vitro antibacterial activity as minimum inhibitory concentration against Staphylococcus aureus 45; format: functional; in short: as §1
[38] = test system: Staphylococcus aureus; experiment: The in vitro antibacterial activity as minimum inhibitory concentration against Staphylococcus aureus 45 RAR2; format: functional; in short: as §1
[39] = test system: Streptococcus pneumoniae; experiment: Median dose against Streptococcus pneumoniae 6303 in mouse after peroral administration at a dose of 100xLD50 in TEST 1.; format: functional; conditions: po; in short: as §2
[40] = test system: Streptococcus pneumoniae; experiment: Median dose against Streptococcus pneumoniae 6303 in mouse after subcutaneous administration at a dose of 100xLD50 in TEST 1.; format: functional; conditions: sc; in short: as §2
[41] = test system: Staphylococcus aureus; experiment: The in vitro antibacterial activity as minimum inhibitory concentration against Staphylococcus aureus A5177; format: functional; in short: as §3
[42] = test system: Staphylococcus aureus; experiment: The in vitro antibacterial activity as minimum inhibitory concentration against Staphylococcus aureus ATCC 6538P; format: functional; in short: as §3
[43] = test system: Staphylococcus aureus; experiment: The in vitro antibacterial activity as minimum inhibitory concentration against Staphylococcus aureus CMX 553; format: functional; in short: as §3
[44] = test system: Streptococcus equinus; experiment: The in vitro antibacterial activity as minimum inhibitory concentration against Streptococcus bovis A5169; format: functional; in short: as §3
[45] = test system: Escherichia coli; experiment: The in vitro antibacterial activity as minimum inhibitory concentration against Escherichia coli H-560; format: functional; in short: as §1
[46] = test system: Acinetobacter; experiment: The in vitro antibacterial activity as minimum inhibitory concentration against Acinetobacter sp. CMX 669; format: functional; in short: as §1

## CCn1cc(C(=O)O)c(=O)c2cc3c(cc21)OCO3 [OXOLINIC ACID]
[1]
  Mean activity counts: 972

## CC1CN(c2cc3c(cc2F)c(=O)c(C(=O)O)cn3-c2ccc(F)cc2F)CCN1 (stereo unspecified) [TEMAFLOXACIN]
[2]
  logD: -0.29
[3]
  solubility: 670 µg/mL (≈ 1610 µM)
[4]
  solubility: 6500 µg/mL (≈ 15600 µM)
[5]
  MIC: 0.78 µg/mL (≈ 1.87 µM)
[6]
  ED50: 5 mg/kg
[7]
  ED50: 0.5 mg/kg
[8]
  ED50: 0.6 mg/kg
[9]
  MIC: 0.39 µg/mL (≈ 0.934 µM)
[10]
  MIC: 0.05 µg/mL (≈ 0.12 µM)
[11]
  MIC: 0.39 µg/mL (≈ 0.934 µM)
[12]
  MIC: 0.005 µg/mL (≈ 0.012 µM)
[13]
  ED50: 3.7 mg/kg
[14]
  MIC: 0.1 µg/mL (≈ 0.24 µM)
[15]
  MIC: 0.05 µg/mL (≈ 0.12 µM)
[16]
  MIC: 1.56 µg/mL (≈ 3.74 µM)
[17]
  MIC: 3.1 µg/mL (≈ 7.43 µM)
[18]
  MIC: 3.1 µg/mL (≈ 7.43 µM)
[19]
  MIC: 0.39 µg/mL (≈ 0.934 µM)
[20]
  MIC: 0.39 µg/mL (≈ 0.934 µM)
[21]
  MIC: 0.05 µg/mL (≈ 0.12 µM)
[22]
  MIC: 0.39 µg/mL (≈ 0.934 µM)
[23]
  ED50: 26.6 mg/kg
[24]
  ED50: 26.6 mg/kg
[25]
  ED50: 10.3 mg/kg
[26]
  ED50: 12.5 mg/kg
[27]
  MIC: 12.5 µg/mL (≈ 29.9 µM)
[28]
  ED50: 6 mg/kg
[29]
  ED50: 3.2 mg/kg
[30]
  ED50: 1.3 mg/kg
[31]
  ED50: 1.5 mg/kg
[32]
  MIC: 0.2 µg/mL (≈ 0.479 µM)
[33]
  MIC: 0.39 µg/mL (≈ 0.934 µM)
[34]
  MIC: 0.78 µg/mL (≈ 1.87 µM)
[35]
  MIC: 0.39 µg/mL (≈ 0.934 µM)
[36]
  MIC: 0.78 µg/mL (≈ 1.87 µM)
[37]
  MIC: 0.2 µg/mL (≈ 0.479 µM)
[38]
  MIC: 0.39 µg/mL (≈ 0.934 µM)
[39]
  ED50: 10.2 mg/kg
[40]
  ED50: 6.2 mg/kg
[41]
  MIC: 0.2 µg/mL (≈ 0.479 µM)
[42]
  MIC: 0.1 µg/mL (≈ 0.24 µM)
[43]
  MIC: 0.2 µg/mL (≈ 0.479 µM)
[44]
  MIC: 1.56 µg/mL (≈ 3.74 µM)
[45]
  MIC: 0.05 µg/mL (≈ 0.12 µM)
[46]
  MIC: 0.1 µg/mL (≈ 0.24 µM)
